{"data": "Assay results collected from several papers", "cell line": "MDA-MB-231", "read-out": "cell growth or viability", "note": "Each line is one published result; the experiments were not run side by side."}
{"Structure (SMILES)": "COc1cc(OC)c(CN2CCc3cc(OS(N)(=O)=O)c(OC)cc3C2)c(OC)c1", "method": "WST-1", "time": "96 h", "measurement": "GI50", "value": "> 100 µM"}
{"Structure (SMILES)": "C[C@]12CC[C@@H]3c4ccc(O)cc4CC[C@H]3[C@@H]1CC[C@@H]2O", "method": "ATP luminescence", "time": "72 h", "measurement": "EC50", "value": "35.8 µM"}
{"Structure (SMILES)": "CCOC(=O)C(C(C)=O)=C1Sc2nc3ccc(S(=O)(=O)N4CCCC4)cc3nc2S1", "method": "MTT", "concentration": "100 µM", "time": "24 h", "measurement": "viability", "value": "3.7%"}
{"Structure (SMILES)": "Cc1ccc2nc(-c3ccc(Cl)cc3)n(Cc3ccccc3Cl)c2c1", "method": "MTT", "measurement": "IC50", "value": "74.2 µM"}
{"Structure (SMILES)": "COc1ccc(/C=C\\c2cc(OC)c(OC)c(OC)c2)cc1O", "method": "imaging", "time": "72 h", "measurement": "CC50", "value": "3.7 nM"}
{"Structure (SMILES)": "COc1cc2c(cc1OS(N)(=O)=O)CCN(Cc1cccc(OC(F)(F)F)c1)C2", "method": "WST-1", "time": "96 h", "measurement": "GI50", "value": "2.29 µM"}
{"Structure (SMILES)": "C[C@]12CCCN1CC1=NNC(=O)c3cc(F)cc4[nH]c2c1c34", "method": "ATP luminescence", "time": "7 days", "measurement": "EC50", "value": "~9 µM"}
{"Structure (SMILES)": "COc1cc2c(cc1OS(N)(=O)=O)CCN(Cc1cccc(C(C)=O)c1)C2", "method": "WST-1", "time": "96 h", "measurement": "GI50", "value": "0.983 µM"}
{"Structure (SMILES)": "CCCCCCCC(=O)NCC(=O)OC", "method": "MTT", "concentration": "10 µM", "time": "48 h", "measurement": "inhibition", "value": "10%"}
{"Structure (SMILES)": "COc1cccc2c1C(=O)c1c(O)c3c(c(O)c1C2=O)C[C@@](O)(C(=O)CO)C[C@@H]3O[C@H]1C[C@H](N)[C@H](O)[C@H](C)O1", "method": "MTT", "concentration": "3.125 µM", "time": "24 h", "measurement": "viability", "value": "52.6%"}
{"Structure (SMILES)": "CCc1cc(CN2CCc3cc(O)c(OC)cc3C2)cc(CC)c1CC", "method": "WST-1", "time": "96 h", "measurement": "GI50", "value": "26 µM"}
{"Structure (SMILES)": "COc1cc2c(cc1OS(N)(=O)=O)CCN(Cc1cccc(C#N)c1)C2", "method": "WST-1", "time": "96 h", "measurement": "GI50", "value": "4.7 µM"}
{"Structure (SMILES)": "c1ccc2[nH]c(-c3ccc4c(c3)OCO4)nc2c1", "method": "MTT", "time": "48 h", "measurement": "IC50", "value": "> 100 µM"}
{"Structure (SMILES)": "O=C1CCCCC1=C1Sc2nc3ccc(S(=O)(=O)N4CCCC4)cc3nc2S1", "method": "MTT", "concentration": "100 µM", "time": "24 h", "measurement": "viability", "value": "8.2%"}
{"Structure (SMILES)": "Cc1ccc2nc(-c3ccc(F)cc3)[nH]c2c1", "method": "MTT", "time": "48 h", "measurement": "IC50", "value": "> 100 µM"}
{"Structure (SMILES)": "COc1cc2c(cc1O)CCN(Cc1cccc(OC)c1OC)C2", "method": "WST-1", "time": "96 h", "measurement": "GI50", "value": "> 100 µM"}
{"Structure (SMILES)": "CCOc1c(OC)cc(CN2CCc3cc(O)c(OC)cc3C2)cc1OC", "method": "WST-1", "time": "96 h", "measurement": "GI50", "value": "0.3 µM"}
{"Structure (SMILES)": "Cc1ccc2nc(-c3ccc([N+](=O)[O-])cc3)n(Cc3ccc(Cl)cc3)c2c1", "method": "MTT", "measurement": "IC50", "value": "9.02 µM"}
{"Structure (SMILES)": "COc1cc2c(cc1O)CCN(Cc1cccc([N+](=O)[O-])c1)C2", "method": "WST-1", "time": "96 h", "measurement": "GI50", "value": "> 100 µM"}
{"Structure (SMILES)": "O=[N+]([O-])c1ccc(-c2nc3ccccc3[nH]2)cc1", "method": "MTT", "time": "48 h", "measurement": "IC50", "value": "26.9 µM"}
{"Structure (SMILES)": "COc1cc2c(cc1O)CCN(Cc1cccc(OC(C)C)c1)C2", "method": "WST-1", "time": "96 h", "measurement": "GI50", "value": "86 µM"}
{"Structure (SMILES)": "COc1cccc2c1C(=O)c1c(O)c3c(c(O)c1C2=O)C[C@@](O)(C(=O)CO)C[C@@H]3O[C@H]1C[C@H](N)[C@H](O)[C@H](C)O1", "method": "MTT", "time": "48 h", "measurement": "IC90", "value": "> 20 µM"}
{"Structure (SMILES)": "CCOc1ccc(-c2nc3ccc(C)cc3[nH]2)cc1", "method": "MTT", "time": "48 h", "measurement": "IC50", "value": "13.2 µM"}
{"Structure (SMILES)": "CCc1cccc(CN2CCc3cc(OS(N)(=O)=O)c(OC)cc3C2)c1", "method": "WST-1", "time": "96 h", "measurement": "GI50", "value": "8 µM"}
{"Structure (SMILES)": "CCc1cc(CN2CCc3cc(OS(N)(=O)=O)c(OC)cc3C2)cc(CC)c1CC", "method": "WST-1", "time": "96 h", "measurement": "GI50", "value": "5.7 µM"}
{"Structure (SMILES)": "Clc1ccc(Cn2c(-c3ccc(Cl)cc3)nc3ccccc32)cc1", "method": "MTT", "measurement": "IC50", "value": "7.48 µM"}
{"Structure (SMILES)": "CC(=O)O[C@H]1C(=O)[C@@]2(C)[C@H]([C@H](OC(=O)c3ccccc3)[C@]3(O)C[C@H](OC(=O)[C@H](O)[C@@H](NC(=O)c4ccccc4)c4ccccc4)C(C)=C1C3(C)C)[C@]1(OC(C)=O)CO[C@@H]1C[C@@H]2O", "method": "WST-1", "time": "96 h", "measurement": "GI50", "value": "0.002 µM"}
{"Structure (SMILES)": "Cc1ccc2nc(-c3cc(Br)ccc3O)[nH]c2c1", "method": "MTT", "time": "48 h", "measurement": "IC50", "value": "6.69 µM"}
{"Structure (SMILES)": "N#CC(C(=O)Nc1cccc(C(F)(F)F)c1)=C1Sc2nc3ccc(S(=O)(=O)N4CCCC4)cc3nc2S1", "method": "MTT", "concentration": "3.125 µM", "time": "24 h", "measurement": "viability", "value": "77.1%"}
